Experimental data collected from several papers.
Protocols differ between the studies behind these lines.
MTNR1B: Melatonin receptor type 1B (MTNR1B, Homo sapiens, UniProt P49286)

| Compound | target | test | setting | endpoint | result |
| --- | --- | --- | --- | --- | --- |
| C[C@H](C(=O)N[C@@H]1COc2ccccc2[C@H]1S(C)(=O)=O)c1ccc(F)cc1 | Metabotropic glutamate receptor 7 (GRM7, Homo sapiens, UniProt Q14831) | cAMP, agonist, luciferase | – | EC50 | 28 nM |
| CC(C)c1ccc(CNc2cccc(-c3nnc[nH]3)c2)cc1 | MTNR1B | cell-free assay | – | Ki | 3720 nM |
| O=C(O)CC[C@@H](O)C(=O)O | Protein phosphatase 3 catalytic subunit alpha (PPP3CA, Homo sapiens, UniProt Q08209) | binding, SPR | – | Kd | ~67000 nM |
| Clc1ccc(CNc2cccc(-c3nnc[nH]3)c2)c(Br)c1 | MTNR1B | cell-free assay | – | Ki | 1410 nM |
| COc1ccc2c(c1)C(=O)C1(CCc3ccccc31)O2 (centres unmarked) | Peptidyl-prolyl cis-trans isomerase NIMA-interacting 1 (PIN1, Homo sapiens, UniProt Q13526) | enzyme activity, inhibitor | – | Ki | 77000 nM |
| Cc1cc2nc3c(=O)[nH]c(=O)nc-3n(C[C@H](O)[C@H](O)[C@H](O)COP(=O)(O)OP(=O)(O)OC[C@H]3O[C@@H](n4cnc5c(N)ncnc54)[C@H](O)[C@@H]3O)c2cc1C | Protein PRRC2C (Homo sapiens, UniProt Q9Y520) | binding | lysate | Kd | 23700 nM |
| O=C(NCCc1cccc2ccccc12)C1CCC1 | MTNR1B | cAMP, agonist, TR-FRET | – | EC50 | 1660 nM |
| CC(=O)c1cc([N+](=O)[O-])c(Sc2cccc(Cl)c2Cl)s1 | Cathepsin D (CTSD, Homo sapiens, UniProt P07339) | enzyme activity, inhibitor | – | EC50 | > 50000 nM |
| COCC(CNC(C)=O)c1cccc2ccc(OC)cc12 (centres unmarked) | MTNR1B | β-arrestin recruitment, agonist | – | EC50 | 3.09 nM |
| O=C1c2ccccc2CCN1CCCCN1CCN(c2cccc(Cl)c2Cl)CC1 | 5-hydroxytryptamine receptor 1B (HTR1B, Homo sapiens, UniProt P28222) | ligand displacement, radioligand | – | Ki | 73 nM |
| COc1ccc2[nH]cc(CCNC(C)=O)c2c1I | MTNR1B | cAMP, agonist, TR-FRET | – | EC50 | 229 nM |
| Cc1cc(Nc2cc3ncccc3c(N[C@@H]3C[C@H]4CC[C@@H](C3)N4CCC#N)n2)n[nH]1 | Cyclin-dependent kinase 7 (CDK7, Homo sapiens, UniProt P50613) | binding, competition with immobilised ligand | – | Kd | 860 nM |
| CCc1ccc2scc(CCNC(C)=O)c2c1 | MTNR1B | cAMP, agonist, TR-FRET | – | EC50 | 39.8 nM |
| C=C1CC[C@@H]2[C@](C)(CO)[C@H](O)CC[C@@]2(C)[C@@H]1CCC1=CCOC1=O | UDP-glucuronosyltransferase 2B7 (UGT2B7, Homo sapiens, UniProt P16662) | enzyme activity, inhibitor | pH 7.4 | Ki | 1500 nM |
